# In ChEMBL document CHEMBL3102799, “Glutathione-analogous peptidyl phosphorus esters as mechanism-based inhibitors of γ-glutamyl transpeptidase for probing cysteinyl-glycine binding site” (Bioorg Med Chem, 2014):
# Activity calls are given as the source filed them. The rule behind the calls is not given here.
# Assays:
# Escherichia coli [1] = assay: Inhibition of hydrolytic activity of Escherichia coli GGT using 7-(N-gamma-glutamylamino)-4-methylcoumarin as substrate assessed as release of AMC at 1 mM by fluorescence assay; settings: TDE = time-dependent effect
# How it was run: (§1)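 E. coli enzyme purified from periplasmic fraction of recombinant E. coli K-12 (SH642). Time-dependent inactivation, pseudo-first-order: enzyme added to preincubated inhibitor plus 0.2 μM γ-Glu-AMC (final; equals Km) in 100 mM sodium succinate pH 5.5, 25°C, no acceptor substrate. AMC release (ex 350/em 440 nm) followed continuously 10 min; progress curves fit first-order for kobs; kon from kobs = kon[I]/(1+[S]/Km).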
# Escherichia coli [2] = assay: Inhibition of hydrolytic activity of Escherichia coli GGT using 7-(N-gamma-glutamylamino)-4-methylcoumarin as substrate assessed as release of AMC after 10 mins by fluorescence assay
# [3] = target: Glutathione hydrolase 1 proenzyme (Homo sapiens) (UniProt P19440); assay: Inhibition of hydrolytic activity of human GGT using 7-(N-gamma-glutamylamino)-4-methylcoumarin as substrate assessed as release of AMC after 10 mins by fluorescence assay
# Glutathione hydrolase 1 proenzyme (Homo sapiens), sequence (P19440 1-380 limits assumed): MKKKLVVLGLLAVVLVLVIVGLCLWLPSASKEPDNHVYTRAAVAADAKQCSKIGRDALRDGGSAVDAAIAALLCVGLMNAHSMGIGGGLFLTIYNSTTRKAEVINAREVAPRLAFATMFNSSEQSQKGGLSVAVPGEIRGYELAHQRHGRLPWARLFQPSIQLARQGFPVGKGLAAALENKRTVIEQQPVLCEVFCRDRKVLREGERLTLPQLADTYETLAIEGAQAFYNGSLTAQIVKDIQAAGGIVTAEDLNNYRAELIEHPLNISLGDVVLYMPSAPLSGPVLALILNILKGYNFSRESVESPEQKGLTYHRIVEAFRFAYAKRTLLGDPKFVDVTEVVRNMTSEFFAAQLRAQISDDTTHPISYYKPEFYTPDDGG
# Glutathione hydrolase 1 proenzyme (Homo sapiens), sequence (P19440 381-569 limits assumed): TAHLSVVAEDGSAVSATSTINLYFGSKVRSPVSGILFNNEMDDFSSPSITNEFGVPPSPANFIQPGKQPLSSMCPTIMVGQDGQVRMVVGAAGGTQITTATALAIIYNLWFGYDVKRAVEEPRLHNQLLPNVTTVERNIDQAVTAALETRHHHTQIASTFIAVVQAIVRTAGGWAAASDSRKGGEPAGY
# How it was run: (§2)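 Human GGT (HC-GTP, BSA-stabilised, used unpurified). Enzyme added to preincubated inhibitor plus 4.0 μM γ-Glu-AMC (final; Km 12.6 μM) in 100 mM sodium succinate pH 5.5, 25°C, no acceptor. AMC fluorescence (ex 350/em 440 nm) read continuously 10 min against AMC calibration; first-order fit of progress curves gives kobs; kon derived as kobs = kon[I]/(1+[S]/Km).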
# Escherichia coli [4] = assay: Binding affinity to Cys-Gly binding site of Escherichia coli GGT by ion-spray mass spectroscopy analysis
# [5] = target: Glutathione hydrolase 1 proenzyme (Homo sapiens) (UniProt P19440); assay: Irreversible inhibition of hydrolytic activity of human GGT using 7-(N-gamma-glutamylamino)-4-methylcoumarin as substrate assessed as release of AMC at 1 mM after 10 mins by fluorescence assay; how it was run: as §2
# [6] = target: Glutathione hydrolase 1 proenzyme (Homo sapiens) (UniProt P19440); assay: Ratio of acivicin to compound for hydrolytic activity of human GGT
# Escherichia coli [7] = assay: Inhibition of hydrolytic activity of Escherichia coli GGT using 7-(N-gamma-glutamylamino)-4-methylcoumarin as substrate assessed as release of AMC at 1 mM after 10 mins by fluorescence assay; how it was run: as §1
# [8] = target: Glutathione hydrolase 1 proenzyme (Homo sapiens) (UniProt P19440); assay: Inhibition of hydrolytic activity of human GGT using 7-(N-gamma-glutamylamino)-4-methylcoumarin as substrate assessed as release of AMC at 1 mM after 10 mins by fluorescence assay; how it was run: as §2
# [9] = target: Glutathione hydrolase 1 proenzyme (Homo sapiens) (UniProt P19440); assay: Inhibition of hydrolytic activity of human GGT using 7-(N-gamma-glutamylamino)-4-methylcoumarin as substrate assessed as release of AMC by fluorescence assay; settings: TDE = time-dependent effect; how it was run: as §2
# Escherichia coli [10] = assay: Inhibition of hydrolytic activity of Escherichia coli GGT using 7-(N-gamma-glutamylamino)-4-methylcoumarin as substrate assessed as release of AMC at 1.5 mM after 10 mins by fluorescence assay; how it was run: as §1
SMILES,inhibition (Escherichia coli [1]),K (Escherichia coli [2]),K [3],inhibition [8],further results
NC(CC[P@@](=O)(Oc1ccccc1)O[C@@H](CCl)C(=O)NCC(=O)O)C(=O)O (mixture of isomers),tde,188 M⁻¹ s⁻¹,40.3 M⁻¹ s⁻¹,,
CC[C@H](O[P@@](=O)(CCC(N)C(=O)O)Oc1ccccc1)C(=O)NCC(=O)O (mixture of isomers),tde,109 M⁻¹ s⁻¹,145 M⁻¹ s⁻¹,,Activity (Escherichia coli [4]): Active; inhibition [5]: Active; Ratio [6]: > 360
CCC(OP(=O)(CCC(N)C(=O)O)Oc1ccccc1)C(=O)NCC(=O)O (mixture of isomers),,80 M⁻¹ s⁻¹,75 M⁻¹ s⁻¹,,
CC[C@H](O[P@](=O)(CCC(N)C(=O)O)OC)C(=O)NCC(=O)O (mixture of isomers),,,,inactive,inhibition (Escherichia coli [7]): inactive
CCCC[C@H](O[P@@](=O)(CCC(N)C(=O)O)Oc1ccccc1)C(=O)NCC(=O)O (mixture of isomers),tde,50.7 M⁻¹ s⁻¹,63.2 M⁻¹ s⁻¹,,
N[C@@H](CCP(=O)(CCC(=O)NCC(=O)O)Oc1ccccc1)C(=O)O (mixture of isomers),,,1.35 M⁻¹ s⁻¹,,inhibition [9]: tde; inhibition (Escherichia coli [10]): inactive
CCCC[C@H](O[P@@](=O)(CCC(N)C(=O)O)Oc1ccccc1)C(=O)OC (mixture of isomers),tde,8.83 M⁻¹ s⁻¹,,inactive,
CCCC[C@@H](O[P@@](=O)(CCC(N)C(=O)O)Oc1ccccc1)C(=O)NCC(=O)O (mixture of isomers),,,,inactive,inhibition (Escherichia coli [7]): inactive
NC(CC[P@@](=O)(Oc1ccccc1)O[C@@H](CI)C(=O)NCC(=O)O)C(=O)O (mixture of isomers),tde,98.4 M⁻¹ s⁻¹,43.6 M⁻¹ s⁻¹,,
N[C@H](C(=O)O)[C@@H]1CC(Cl)=NO1,,4200 M⁻¹ s⁻¹,0.4 M⁻¹ s⁻¹,,
NC(CCP(=O)(OCC(=O)NCC(=O)O)Oc1ccccc1)C(=O)O (mixture of isomers),,80.6 M⁻¹ s⁻¹,44.5 M⁻¹ s⁻¹,,
CCCC[C@@H](O[P@](=O)(CCC(N)C(=O)O)Oc1ccccc1)C(=O)NCC(=O)O (mixture of isomers),,1.3 M⁻¹ s⁻¹,,inactive,
CCCC[C@H](O[P@](=O)(CCC(N)C(=O)O)Oc1ccccc1)C(=O)NCC(=O)O (stereo partly drawn),,1.7 M⁻¹ s⁻¹,,inactive,
NC(CC[P@@](=O)(Oc1ccccc1)O[C@@H](Cc1ccccc1)C(=O)NCC(=O)O)C(=O)O (mixture of isomers),tde,389 M⁻¹ s⁻¹,4.44 M⁻¹ s⁻¹,,
